# ChEMBL document CHEMBL4706614, “Design, synthesis and biological evaluation of novel naphthoquinone-4-aminobenzensulfonamide/carboxamide derivatives as proteasome inhibitors” (Eur J Med Chem, 2021)
# Activity calls are given as the source filed them. The rule behind the calls is not given here. Residues, ends and D or L forms follow the SMILES beside them. *: point of attachment. Cbz = O=C(OCc1ccccc1)*
# What was measured:
# MCF7 [1] = assay: Antiproliferative activity against human MCF7 cells assessed as cell viability after 48 hrs MTT assay; assay type: functional, cell-based; settings: MCF7, 48 h
# Procedure, shortened: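 MTT:medium (1:9) added 4 h at 37°C, formazan dissolved in DMSO, absorbance 570 nm. DMSO solvent control; triplicate; IC50 = concentration inhibiting 50% of viability.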
# [2] = target: T1, Proteasome Macropain subunit MB1 (Homo sapiens) (UniProt P28074); assay: Inhibition of chymotrypsin-like activity 20S proteasome beta subunit 5 of human MCF7 cells using fluorogenic substrate Suc-LLVY-AMC at 10 uM after 1 hr by fluorescence analysis relative to control; assay type: cell-based
# T1 sequence (whole entry): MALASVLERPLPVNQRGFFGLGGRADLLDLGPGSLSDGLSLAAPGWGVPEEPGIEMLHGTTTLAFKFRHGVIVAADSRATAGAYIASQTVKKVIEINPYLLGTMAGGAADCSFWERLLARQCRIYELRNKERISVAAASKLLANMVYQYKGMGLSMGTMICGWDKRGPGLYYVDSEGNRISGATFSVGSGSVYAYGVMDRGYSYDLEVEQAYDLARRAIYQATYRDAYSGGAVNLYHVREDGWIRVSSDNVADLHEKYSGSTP
# Procedure, shortened: (§1)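 Screen at 10 µM: MCF-7 lysates (sucrose/HEPES/MgCl2/EDTA buffer, 1 mM DTT) preincubated 10 min in 225 mM Tris pH 7.8, 7.5 mM MgOAc, 7.5 mM MgCl2, 45 mM KCl, 1 mM DTT; compound 1 h at 37 °C, then substrate 1 h at 37 °C; AMC release ex 360/em 460 nm versus DMSO; MG-132 positive control.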
# [3] = target: T2, Proteasome component C5 (Homo sapiens) (UniProt P20618); assay: Inhibition of caspase-like activity 20S proteasome beta subunit 1 of human MCF7 cells using fluorogenic substrate Z-LLE-AMC at 10 uM after 1 hr by fluorescence analysis relative to control; assay type: cell-based; procedure, shortened: as §1
# T2 sequence (whole entry): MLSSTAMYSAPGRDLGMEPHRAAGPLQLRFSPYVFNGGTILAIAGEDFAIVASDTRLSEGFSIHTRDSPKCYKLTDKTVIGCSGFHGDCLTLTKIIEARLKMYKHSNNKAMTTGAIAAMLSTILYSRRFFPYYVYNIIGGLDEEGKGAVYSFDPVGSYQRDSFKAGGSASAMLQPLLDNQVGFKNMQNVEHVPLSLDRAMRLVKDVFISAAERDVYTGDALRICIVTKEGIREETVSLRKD
# [4] = target: Proteasome Macropain subunit (Homo sapiens) (UniProt P49721); assay: Inhibition of trypsin-like activity 20S proteasome beta subunit 2 of human MCF7 cells using fluorogenic substrate Boc-LRR-AMC at 10 uM after 1 hr by fluorescence analysis relative to control; assay type: cell-based; procedure, shortened: as §1
# [5] = target: T3, Proteasome Macropain subunit MB1 (Homo sapiens, UniProt P28074); assay: Inhibition of chymotrypsin-like activity 20S proteasome beta subunit 5 of human MCF7 cells using fluorogenic substrate Suc-LLVY-AMC after 1 hr by fluorescence analysis; assay type: cell-based
# T3 sequence (P28074 whole entry): T1 sequence (whole entry)
# Procedure, shortened: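 For IC50, intact MCF-7 cells treated 12 h with compounds, then lysed (sucrose/HEPES/MgCl2/EDTA, 1 mM DTT); extracts in Tris pH 7.8/MgOAc/MgCl2/KCl/DTT mix with substrate 1 h at 37 °C; AMC fluorescence ex 360/em 460 nm, normalized to BCA total protein; DMSO solvent and MG-132 positive controls.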
# MCF7 [6] = assay: Effect on 20S proteasome beta subunit 5 expression in human MCF7 cells at IC50 after 12 hrs by Western blot analysis; assay type: functional, cell-based
# MCF7 [7] = assay: Increase in K48-linked polyubiquitinated protein expression in human MCF7 cells at IC50 after 12 hrs by Western blot analysis; assay type: functional, cell-based
# Proteasome Macropain subunit (Homo sapiens), sequence (P49721 whole entry): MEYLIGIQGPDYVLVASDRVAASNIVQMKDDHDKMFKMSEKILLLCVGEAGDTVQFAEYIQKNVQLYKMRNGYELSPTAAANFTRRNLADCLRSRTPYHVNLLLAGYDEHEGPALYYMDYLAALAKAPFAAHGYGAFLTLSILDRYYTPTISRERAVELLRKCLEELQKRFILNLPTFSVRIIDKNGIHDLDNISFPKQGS
IC50 (MCF7 [1]) [µM],inhibition [2] [%],inhibition [3],inhibition [4],IC50 [5] [µM],Compound,Activity (MCF7 [6]),Activity (MCF7 [7])
4.32,11.4,9.52%,inactive,,Cc1cccnc1NC(=O)c1ccc(NC2=C(Cl)C(=O)c3ccccc3C2=O)cc1,,
3.84,19.6,3.59%,inactive,,O=C(Nc1nccs1)c1ccc(NC2=C(Cl)C(=O)c3ccccc3C2=O)cc1,,
6.19,19.4,8.55%,inactive,,O=C(Nc1ccc(Cl)cn1)c1ccc(NC2=C(Cl)C(=O)c3ccccc3C2=O)cc1,,
16.6,21.6,11.7%,27.6%,,O=C(Nc1cccc(Cl)c1)c1ccc(NC2=C(Cl)C(=O)c3ccccc3C2=O)cc1,,
15.4,4.03,10.7%,3.19%,,O=C(Nc1ccccc1)c1ccc(NC2=C(Cl)C(=O)c3ccccc3C2=O)cc1,,
4.52,15.8,inactive,1.55%,,O=C(Nc1ccc(Cl)cc1)c1ccc(NC2=C(Cl)C(=O)c3ccccc3C2=O)cc1,,
20.8,8.96,7.87%,2.43%,,O=C(Nc1ccncc1)c1ccc(NC2=C(Cl)C(=O)c3ccccc3C2=O)cc1,,
1.91,14.8,9.01%,13%,,Cc1cccnc1NS(=O)(=O)c1ccc(NC2=C(Cl)C(=O)c3ccccc3C2=O)cc1,,
4.16,22,7.42%,inactive,,Cc1ccc(NC(=O)c2ccc(NC3=C(Cl)C(=O)c4ccccc4C3=O)cc2)nc1,,
2.44,22.3,7.76%,7.11%,,Cc1csc(NC(=O)c2ccc(NC3=C(Cl)C(=O)c4ccccc4C3=O)cc2)n1,,
6.04,16.3,1.2%,inactive,,O=C(Nc1cccnc1)c1ccc(NC2=C(Cl)C(=O)c3ccccc3C2=O)cc1,,
14.4,14.6,15.1%,3.39%,,Cc1cccc(NC(=O)c2ccc(NC3=C(Cl)C(=O)c4ccccc4C3=O)cc2)c1,,
10.2,18.9,8.36%,6.55%,,Cc1cc(NC(=O)c2ccc(NC3=C(Cl)C(=O)c4ccccc4C3=O)cc2)no1,,
2.61,17.2,9.94%,inactive,,CC(C)c1ccccc1NC(=O)c1ccc(NC2=C(Cl)C(=O)c3ccccc3C2=O)cc1,,
16.1,35.3,22.8%,30.5%,33.1,O=C(Nc1ccc([N+](=O)[O-])cc1)c1ccc(NC2=C(Cl)C(=O)c3ccccc3C2=O)cc1,,
1.72,16.6,8.37%,inactive,,Cc1ccnc(NC(=O)c2ccc(NC3=C(Cl)C(=O)c4ccccc4C3=O)cc2)c1,,
2.11,11.7,3.35%,7.26%,,Cc1ccnc(NS(=O)(=O)c2ccc(NC3=C(Cl)C(=O)c4ccccc4C3=O)cc2)c1,,
4.8,16.9,16.7%,4.41%,,O=C(Nc1cccc2ccccc12)c1ccc(NC2=C(Cl)C(=O)c3ccccc3C2=O)cc1,,
4.65,22.4,11.2%,22.1%,,O=C1C(Cl)=C(Nc2ccc(S(=O)(=O)Nc3cccnc3Cl)cc2)C(=O)c2ccccc21,,

# The remaining lines, values behind:
Compound,IC50 (MCF7 [1]) [µM],inhibition [2] [%],inhibition [3],inhibition [4],IC50 [5] [µM],Activity (MCF7 [6]),Activity (MCF7 [7])
O=C1C(Cl)=C(Nc2ccc(S(=O)(=O)Nc3cccc4ccccc34)cc2)C(=O)c2ccccc21,3.32,18.4,15.4%,21.2%,,,
O=C1C(Cl)=C(Nc2ccc(S(=O)(=O)Nc3ccc(Cl)cn3)cc2)C(=O)c2ccccc21,4.43,42.3,28.9%,35%,9.9,inactive,Active
O=C1C(Cl)=C(Nc2ccc(S(=O)(=O)Nc3ccccn3)cc2)C(=O)c2ccccc21,1.96,36.8,18.8%,29.6%,12.5,inactive,Active
O=C1C(Cl)=C(Nc2ccc(S(=O)(=O)Nc3ccccc3Cl)cc2)C(=O)c2ccccc21,2.56,3.25,1.21%,6.29%,,,
CCc1ccccc1NS(=O)(=O)c1ccc(NC2=C(Cl)C(=O)c3ccccc3C2=O)cc1,2.43,17.4,13.9%,21.1%,,,
O=C1C(Cl)=C(Nc2ccc(S(=O)(=O)Nc3ccc([N+](=O)[O-])cc3)cc2)C(=O)c2ccccc21,2.84,26,14.1%,22.7%,,,
COc1cc(NS(=O)(=O)c2ccc(NC3=C(Cl)C(=O)c4ccccc4C3=O)cc2)cc(OC)c1,2.2,20,12%,22.7%,,,
O=C1C(Cl)=C(Nc2ccc(S(=O)(=O)Nc3ccc(Br)cc3)cc2)C(=O)c2ccccc21,3.37,22.2,10%,23.8%,,,
CC(C)c1ccccc1NS(=O)(=O)c1ccc(NC2=C(Cl)C(=O)c3ccccc3C2=O)cc1,5.38,20,11.5%,17.1%,,,
O=C1C(Cl)=C(Nc2ccc(S(=O)(=O)Nc3ccccc3[N+](=O)[O-])cc2)C(=O)c2ccccc21,3.99,17.3,14.2%,21.3%,,,
O=C1C(Cl)=C(Nc2ccc(S(=O)(=O)N3CCOCC3)cc2)C(=O)c2ccccc21,1.84,10.8,16.2%,2.76%,,,
COc1cccc2c1C(=O)c1c(O)c3c(c(O)c1C2=O)C[C@@](O)(C(=O)CO)C[C@@H]3O[C@H]1C[C@H](N)[C@H](O)[C@H](C)O1 [DOXORUBICIN],0.93,,,,,,
Cc1ccc(NS(=O)(=O)c2ccc(NC3=C(Cl)C(=O)c4ccccc4C3=O)cc2)nc1,1.79,10.1,inactive,11.6%,,,
O=C1C(Cl)=C(Nc2ccc(S(=O)(=O)Nc3cccc(Cl)c3)cc2)C(=O)c2ccccc21,2.1,28.8,14.2%,24.5%,,,
CC(C)C[C@@H](C=O)NC(=O)[C@H](CC(C)C)NC(=O)[C@H](CC(C)C)NC(=O)OCc1ccccc1 (Cbz-Leu-Leu-Leu-aldehyde),,38.2,18.4%,51.4%,,,
Cc1csc(NS(=O)(=O)c2ccc(NC3=C(Cl)C(=O)c4ccccc4C3=O)cc2)n1,4.23,24.8,15.4%,21%,,,
O=C1C(Cl)=C(Nc2ccc(S(=O)(=O)Nc3cccc([N+](=O)[O-])c3)cc2)C(=O)c2ccccc21,2.17,23.5,7.44%,19.4%,,,
